# Laboratory results: PMC10524360 (Cell chemical biology, 2023)
# “Also recorded” adds a separate entry of the source. Residues, ends and D or L forms follow the SMILES beside them. *: point of attachment. Cbz = O=C(OCc1ccccc1)*; CH2F = FC*
# How the values were obtained:
# [1] = system: H460^C Cas9 cells; assay: cell death; type: cell-based, human; conditions: for effect on cell death induced by co-treatment of FSEN1 and RSL3: H460^C Cas9, 5 μM RSL3 + 1 μM FSEN1, Z-VAD 10 μM, Nec1s 1 μM; for effect on cell death induced by co-treatment of FSEN1 and RSL3 / effect on cell death induced by DHA and FSEN1 together: Fer-1 2 μM, DFO 100 μM, idebenone 10 μM, tocopherol 10 μM; for minimal dose that achieves maximal synergy for inducing ferroptosis: checkerboard FSEN1 (0–15 μM) x RSL3 (0–15 μM)
# Procedure, shortened: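 H460C Cas9 cells get dose series of RSL3 or DHA with vehicle or 1 μM FSEN1, plus ferroptosis inhibitors where indicated (Fer-1 2 μM, DFO 100 μM, idebenone 10 μM, tocopherol 10 μM). Dead cells are stained with SYTOX Green and imaged on IncuCyte over 24 hr. Lethal fraction is dead/total cells, and its AUC is fit against concentration (variable slope) for EC50. Mean ± SEM, 2–3 biological replicates.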
# [2] = target: NQO1 (Homo sapiens, UniProt P15559); assay: in vitro NQO1 CoQ1 oxidoreductase activity assay; type: biochemical; conditions: increasing concentrations of FSEN1
# [3] = target: T1, FSP1 (Homo sapiens, UniProt Q9BRQ8); assay: FSP1 enzyme kinetics; type: biochemical
# T1 sequence (Q9BRQ8 2-373 limits assumed): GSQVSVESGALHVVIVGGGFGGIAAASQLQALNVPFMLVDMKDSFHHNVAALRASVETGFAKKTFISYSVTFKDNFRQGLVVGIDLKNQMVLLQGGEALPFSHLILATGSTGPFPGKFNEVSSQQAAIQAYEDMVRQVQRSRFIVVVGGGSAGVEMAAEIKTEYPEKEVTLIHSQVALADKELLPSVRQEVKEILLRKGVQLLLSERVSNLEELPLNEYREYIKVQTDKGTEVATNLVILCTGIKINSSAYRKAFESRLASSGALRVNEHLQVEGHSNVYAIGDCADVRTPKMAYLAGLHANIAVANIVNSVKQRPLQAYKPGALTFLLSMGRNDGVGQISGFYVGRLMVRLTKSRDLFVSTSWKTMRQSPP
# Procedure, shortened: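 His-tagged human FSP1 (expressed in E. coli, Ni-NTA purified) in PBS was preincubated 30 min at RT with the test compound. NADH series: 25 nM enzyme, 10 μM CoQ-coumarin, 1–50 μM NADH, 50–500 nM compound. CoQ-coumarin series: 6.25 nM enzyme, 1–30 μM CoQ-coumarin, 200 μM NADH, 12.5–125 nM compound. Fluorescence (Ex 405/Em 475 nm) read every 15 s at RT; three biological replicates; Vmax and Km by nonlinear regression.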
# [4] = metabolic stability in mouse liver microsomes; type: in vitro ADME; conditions: mouse liver microsomes 0.5 mg/mL, 2 μM FSEN1
# Procedure, shortened: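 The test compound (2 μM) was incubated with 0.5 mg/mL mouse liver microsomes and 1.0 mM NADPH at 37°C, in triplicate, and sampled at 0, 5, 15, 30 and 45 min. Controls were no NADPH (negative) and 2 μM midazolam (positive). t1/2 = ln2/k; CLint = ln2/t1/2 × incubation volume/microsomal protein (μL/min/mg).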
# [5] = target: T2, purified mFSP1 (Mus musculus, UniProt Q8BUE4); assay: in vitro mFSP1 CoQ1 oxidoreductase activity assay; type: biochemical; conditions: 125 nM mFSP1
# T2 sequence (Q8BUE4 2-380 isoform Q8BUE4-2 limits assumed): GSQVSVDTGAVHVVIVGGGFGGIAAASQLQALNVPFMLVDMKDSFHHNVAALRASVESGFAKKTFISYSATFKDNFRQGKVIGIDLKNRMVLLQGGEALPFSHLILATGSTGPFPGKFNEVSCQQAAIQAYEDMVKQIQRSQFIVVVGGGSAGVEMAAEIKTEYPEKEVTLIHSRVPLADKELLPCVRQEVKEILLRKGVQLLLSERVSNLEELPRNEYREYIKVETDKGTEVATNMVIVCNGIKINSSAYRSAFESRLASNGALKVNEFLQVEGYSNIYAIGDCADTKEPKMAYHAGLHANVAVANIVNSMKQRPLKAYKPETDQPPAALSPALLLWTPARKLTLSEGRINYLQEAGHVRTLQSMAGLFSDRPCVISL
# Procedure, shortened: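 Purified enzyme in PBS was shaken briefly with the test compound (DMSO) and preincubated 30 min at RT. A 2X NADH/CoQ1 mix started the reaction; final 400 μM CoQ1, 500 μM NADH, 0.01–20 μM compound. Mouse FSP1 was used at 125 nM to match the specific activity of 12.5 nM human FSP1. Absorbance at 355 nm was read every 2.5 min; percent activity was used for IC50.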
# [6] = system: A549 lung cancer cells; assay: RSL3-induced cell death in A549 cells; type: cell-based, human; conditions: RSL3 with 1 μM FSEN1
# [7] = system: H460^C GPX4^KO cells; assay: cell death; type: cell-based, human
# Procedure, shortened: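 Cells were seeded in triplicate at 1000–1500 cells/well (384-well) 24 h before treatment. Test compound was added in medium with 30 nM SYTOX Green, and the plates were imaged (IncuCyte, 37°C, 5% CO2) every 1.5 or 3 h over 24 h. Lethal fraction = SYTOX+/(SYTOX+ plus mCherry+) objects; AUC averaged over three biological replicates; EC50 from a variable-slope fit.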
# [8] = system: FSP1^KO cells overexpressing mFSP1; assay: RSL3-induced ferroptosis in FSP1 knockout cells overexpressing mouse FSP1; type: cell-based, human
# Procedure, shortened: (§1)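 H460C knockout cells (mFSP1-overexpressing where stated) were seeded at 1500 cells/well in 384-well plates 24 h before treatment. Drug-containing medium with 30 nM SYTOX Green was added and cells were imaged in an IncuCyte at 37°C, 5% CO2 every 4 h for 24 h. Lethal fraction = SYTOX+/(SYTOX+ plus mCherry+) objects; AUC was fitted to a variable-slope curve for EC50.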
# [9] = in vivo pharmacokinetics in mice; parameters: species or system BALB/c mice; conditions: single 20 mg/kg I.P. dose
# Procedure, shortened: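 Mice (20–25 g) were group-housed five per cage at 22°C on a 12 h light/dark cycle. Each received a single 20 mg/kg intraperitoneal dose in a vehicle containing 20% DMSO, 20% ethanol and 20% PEG40. Plasma Cmax and elimination half-life are reported as median (IQR), n=5.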
# [10] = system: A375 melanoma cells; assay: cell death in A375 cells; type: cell-based, human; conditions: 1 μM FSEN1
# Procedure, shortened: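 Melanoma cells were treated with the test compound (1 μM), with 2 μM Fer-1 where indicated. Cell death was quantified as SYTOX Green-positive objects per mm2; mean ± SEM of two biological replicates.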
# [11] = system: H460^C Cas9 cells; assay: lipid peroxidation assay; type: cell-based, human; conditions: 1 μM FSEN1 with 200 nM RSL3
# Procedure, shortened: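 Cells in 6-well plates were treated 5 h with 200 nM RSL3 ± 1 μM test compound. They were washed in DPBS with Ca/Mg, labelled with BODIPY 581/591 C11 and trypsinised. Green fluorescence was measured by flow cytometry (FITC channel, >10,000 cells). Mean ± SD of n=3; one-way ANOVA with Tukey's test.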
# [12] = system: H460^C FSP1^KO cells; assay: cell death; type: cell-based, human; conditions: for cell death, single agent: 24 h library screen, 40 μM compounds
# Procedure, shortened: as §1
# Chain of NQO1 (P15559 2-274 limits assumed): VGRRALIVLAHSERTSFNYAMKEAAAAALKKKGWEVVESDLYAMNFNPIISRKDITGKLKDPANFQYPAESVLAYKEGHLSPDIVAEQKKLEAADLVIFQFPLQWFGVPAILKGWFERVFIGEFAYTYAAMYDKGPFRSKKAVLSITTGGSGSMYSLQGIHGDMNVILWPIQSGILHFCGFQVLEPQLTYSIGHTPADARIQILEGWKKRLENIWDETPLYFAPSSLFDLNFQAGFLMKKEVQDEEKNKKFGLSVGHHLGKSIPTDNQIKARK
compound,measurement,setting,value
"CC(=O)N(O)CCCCCNC(=O)CCC(=O)N(O)CCCCCNC(=O)CCC(=O)N(O)CCCCCN [DFO, deferoxamine]",effect on cell death induced by co-treatment of FSEN1 and RSL3,[1],blocked
same,effect on cell death induced by DHA and FSEN1 together,"[1]; H460^C cells, 1 μM FSEN1",completely suppressed
COc1ccc(N2CCN(Cc3cn4c(-c5ccc(Br)cc5)nnc4s3)CC2)cc1 [FSEN1],effect on CoQ oxidoreductase activity of NQO1,[2],no effect
same,change in Kcat values,[3]; as FSEN1 concentrations increased,decrease
same,mechanism of FSP1 inhibition,"[3]; varied NADH and CoQ-coumarin, parallel Lineweaver-Burke slopes",uncompetitive inhibitor
same,intrinsic clearance (CLint),[4],11.54 μL/min/mg protein
same,effect on CoQ1 oxidoreductase activity of purified mFSP1,[5],no effect
same,sensitizing effect on ferroptosis induction,[6],particularly large sensitizing effect
same,EC50,"[7]; read-out: EC50 for triggering cell death, lethal fraction (AUC) over 24 hr",69.4 nM
same,effect on ferroptosis sensitivity (RSL3),"[8]; FSP1^KO cells overexpressing mFSP1, 1 μM FSEN1",no effect
same,effect on sensitivity to RSL3,"[8]; FSP1^KO cells overexpressing mFSP1, FSEN1 up to 15 μM",no effect
same,median elimination half-life,"[9]; n=5, IQR 6.1 – 8.8",8.0 h
same,median maximum plasma concentration,"[9]; n=5, IQR 71.0–123.0",97.6 ng/mL
same,ferroptosis in the absence of an RSL3 co-treatment,[10],induced a small amount of ferroptosis
same,lipid peroxidation (BODIPY C11),[11],sensitized cells to lipid peroxidation
same,additional sensitization to DHA and FINO2 induced cell death,"[12]; FSP1^KO cells, 1 μM FSEN1",no additional sensitizing effect
same,effect on sensitivity to RSL3-induced cell death,"[12]; H460^C FSP1^KO cells, 1 μM FSEN1",did not result in any additional sensitization; also recorded: no effect
same,sensitization to cell death induced by GPX4 inhibitors RSL3 and ML162,"[1]; H460^C Cas9 cells, 1 μM FSEN1",sensitized
same,sensitization to cell death induced by DHA and FINO2,"[1]; H460^C cells, 1 μM FSEN1",strongly sensitized
same,minimal dose that achieves maximal synergy for inducing ferroptosis,[1]; H460^C Cas9 cells,0.55 µM
tocopherol,effect on cell death induced by co-treatment of FSEN1 and RSL3,[1],blocked
same,effect on cell death induced by DHA and FSEN1 together,"[1]; H460^C cells, 1 μM FSEN1",strongly suppressed
COC1=C(OC)C(=O)C(CCCCCCCCCCO)=C(C)C1=O [idebenone],effect on cell death induced by co-treatment of FSEN1 and RSL3,[1],blocked
same,effect on cell death induced by DHA and FSEN1 together,"[1]; H460^C cells, 1 μM FSEN1",strongly suppressed
"C[C@H]1[C@@H](O)O[C@@H]2O[C@@]3(C)CC[C@H]4[C@H](C)CC[C@@H]1[C@@]24OO3 [DHA, dihydroartemisinin, reference compound]","cell death, single agent",[12]; H460^C FSP1^KO cells,selectively induced cell death
same,"cell death, single agent",[1]; H460^C Cas9 cells,induced minimal amounts of ferroptosis on its own
"CCOC(=O)c1ccc(NC2CCCCC2)c(N)c1 [Fer-1, ferrostatin-1]",effect on cell death induced by co-treatment of FSEN1 and RSL3,[1],blocked
same,effect on cell death induced by DHA and FSEN1 together,"[1]; H460^C cells, 1 μM FSEN1",strongly suppressed
COC(=O)c1ccc([C@@H]2c3[nH]c4ccccc4c3C[C@@H](C(=O)OC)N2C(=O)CCl)cc1 [RSL3],"cell death, single agent",[12]; H460^C FSP1^KO cells,cytotoxic
same,"cell death, single agent",[1]; H460^C Cas9 cells,not the H460^C Cas9 cells
same,minimal dose that achieves maximal synergy for inducing ferroptosis,[1]; H460^C Cas9 cells,0.55 µM
CN1C(=O)NC(Cc2c[nH]c3c(Cl)cccc23)C1=O (centres unmarked) [Nec1s],effect on cell death induced by co-treatment of FSEN1 and RSL3,[1],no effect
COC(=O)C[C@H](NC(=O)[C@H](C)NC(=O)[C@@H](NC(=O)OCc1ccccc1)C(C)C)C(=O)CF [Z-VAD-FMK] (Cbz-Val-Ala-Asp(OMe)-CH2F),effect on cell death induced by co-treatment of FSEN1 and RSL3,[1],no effect
"Cc1ccc(-c2c(C#N)c(N)n3c(nc4ccccc43)c2C#N)cc1 [iFSP1, reference compound]","cell death, single agent",[7],selectively triggered cell death
same,"cell death, single agent",[1]; H460^C Cas9 cells,not in the H460^C Cas9 cells
